In brackets after ≈: the same amount, converted by molar mass. Activity calls are given as the source filed them. The rule behind the calls is not given here.
Assays:
[1] = Negative allosteric modulator activity at human N-terminal His-tagged DRP1-human C-terminal GST-tagged MiD49 protein protein interaction expressed in Escherichia coli BL21 (DE3) incubated for 90 mins by AlphaLISA assay
Method in brief: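 AlphaLISA proximity assay. Glutathione donor and nickel chelate acceptor beads added, then 60 min at room temperature protected from light before signal read. Hits run as 11-point dose–response with TruHits counter-screen.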

[2] = Solubility of compound in PBS at pH 7.5; format: physicochemical
A549 [3] = assay: Inhibition of CCCP-induced mitochondrial fragmentation in human A549 cells preincubated for 1 hr followed by CCCP stimulation for 3 hrs by Alexa Fluor 488/568 and Hoechst staining based high-content imaging analysis; format: functional, cell-based; settings: time 4.0 hrs
Method in brief: (§1)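 A549 cells exposed to compound 1 h at 37 °C, then co-treated with CCCP (5 μM) a further 3 h at 37 °C. Cells fixed in paraformaldehyde and stained with anti-TOM20 primary and goat anti-mouse secondary. Mitochondrial morphology scored by high-content imaging with a supervised machine-learning classifier trained on control siRNA (normal), OPA1 siRNA (fragmented) and DRP1 siRNA (hypertubular) images.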

A549 [4] = assay: Inhibition of CCCP-induced mitochondrial fragmentation in human A549 cells at 0.37 to 3.3 uM preincubated for 1 hr followed by CCCP stimulation for 3 hrs by Alexa Fluor 488/568 and Hoechst staining based high-content imaging analysis; format: functional, cell-based; settings: dose 0.37-3.3 µM, time 4.0 hrs; method in brief: as §1
A549 [5] = assay: Inhibition of CCCP-induced mitochondrial morphology change in human A549 cells at 10 uM preincubated for 1 hr followed by CCCP stimulation for 3 hrs by Alexa Fluor 488/Hoechst 33342 staining based high-content imaging analysis; format: functional, cell-based; settings: time 4.0 hrs; method in brief: as §1

CC(C)C(=O)Nc1ccc2nc(-c3ccccc3)cc(N3CCOCC3)c2c1
IC50 [1]: 22 µM

CC(C)C(=O)Nc1ccc2nc(-c3ccccc3)cc(-n3cccn3)c2c1
IC50 [1]: 12 µM

COc1ccc(-c2cc(N3CCC3)c3cc(NC(=O)C4COC4)ccc3n2)cc1
IC50 [1]: 0.14 µM

CC(C)C(=O)Nc1ccc2nc(-c3ccccc3)cc(N3CCCC3=O)c2c1
IC50 [1]: > 100 µM

CCOc1cc(-c2ccccc2)nc2ccc(NC(=O)C(C)C)cc12
IC50 [1]: 3.6 µM

CC(C)C(=O)Nc1ccc2nc(-c3ccccc3)cc(N3CC(F)C3)c2c1
IC50 [1]: 0.29 µM

CC1CN(c2cc(-c3ccccc3)nc3ccc(NC(=O)C(C)C)cc23)C1
IC50 [1]: 0.58 µM

CC(C)C(=O)Nc1ccc2nc(-c3ccccc3)cc(N(C)C)c2c1
IC50 [1]: 11 µM

CC(C)C(=O)Nc1ccc2nc(-c3ccccc3)cc(N3CCC3)c2c1
IC50 [1]: 0.12 µM

O=C(Nc1ccc2nc(-c3ccccc3)cc(N3CCC3)c2c1)C1COC1
IC50 [1]: 0.1 µM | solubility [2]: 281 µM (≈ 101 µg/mL) | inhibition (A549 [3]): Dose-Dependent Effect | inhibition (A549 [4]): Active | inhibition (A549 [5]): Active

O=C(Nc1ccc2nc(-c3ccccc3)cc(N3CC(O)C3)c2c1)C1COC1
IC50 [1]: 0.29 µM

Cc1ccc(-c2cc(N3CCC3)c3cc(NC(=O)C(C)C)ccc3n2)cc1
IC50 [1]: 0.05 µM | solubility [2]: 11 µM (≈ 3.95 µg/mL)

CC(C)C(=O)Nc1ccc2nc(-c3ccccc3)cc(N3CCCC3)c2c1
IC50 [1]: 0.45 µM

CC(C)C(=O)Nc1ccc2nc(-c3ccccc3)cc(-n3ccnc3)c2c1
IC50 [1]: 22 µM

CC(C)C(=O)Nc1ccc2nc(-c3ccccc3)cc(N3CCCCC3)c2c1
IC50 [1]: 13 µM

CCNc1cc(-c2ccccc2)nc2ccc(NC(=O)C(C)C)cc12
IC50 [1]: 4.3 µM

— ChEMBL document CHEMBL5360668, “Discovery of Potent Allosteric DRP1 Inhibitors by Disrupting Protein-Protein Interaction with MiD49” (ACS Med Chem Lett, 2023)
